# Screening results from PubChem.
# NRP1-CendR mod – alters CendR peptide binding to human NRP-1. O14786. FAM-RPARPAR peptide binding to NRP-1, fluorescence polarization. inhibition, % at 25 µM. 360,000 tested, 0.85% active. AID 602438;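 active = inhibition or corrected inhibition above about 18%, plus a signal ratio from 0.5 to 1.5, limit read from the data, passing the limit was not always enough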
# ADAM10 inh – inhibitors of human ADAM10; O14672; recombinant ADAM10, EDANS/DABCYL FRET peptide cleavage, 3 h; inhibition, % at 7 µM; 370,000 tested, 0.62% active;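 active = inhibition above a per-campaign cutoff equal to the mean of compounds falling between control-based bounds plus 3 SD, cut at about 20% in these data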;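 note: 0% = DMSO wells while the 100% control is not disclosed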
# ADAM17 inh – inhibits human ADAM17 | P78536 | recombinant ADAM17, EDANS/DABCYL FRET peptide cleavage | inhibition, % at 6.95 µM | 370,000 tested, 0.83% active | AID 720648;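 active = inhibition above the mean of compounds lying between control limits plus 3 SD, set per campaign, cut at about 8.5% in these data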;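 note: 0% = DMSO-only wells as the low control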
# FAS TE block – inhibitors of human fatty acid synthase thioesterase domain; inhibition, % at 15 µM; 360,000 tested, 0.67% active; recombinant FAS-TE, OMFH fluorogenic substrate, fluorescence endpoint;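 active = compounds whose normalised, plate-corrected inhibition of enzyme fluorescence in the single-dose primary screen is 50% or more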;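 note: 0% = DMSO with enzyme and 100% = substrate without enzyme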
# CaV13 FRET inh – Disruptors of the CACNA1D IQ motif to Ca2+-dependent inactivation inhibitor domain association, primary screening, Förster resonance energy transfer in intact living …. HEK cells, CFP/YFP FRET ICDI-IQ, plate reader, 10 min; percent FRET-ratio fall versus neutral wells. inhibition, % at 12.3 µM. 340,000 tested, 0.098% active;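 active = mean replicate inhibition of at least 30% and at least 1% of replicates passing that level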;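 note: 0% = median of the neutral control wells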
# Arr AP2 block – human beta-arrestin and AP2 interaction inhibition; FITC-arrestin peptide / GST-AP2 beads, flow cytometry; AP2 beta2 appendage carries R879A mutation; inhibition, % at 10 µM; 340,000 tested, 0.31% active;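 active = inhibition above a set limit, near 3 SD of compounds lacking own fluorescence, cut at about 54% in these data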;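 note: plate controls were DMSO wells for no effect and 5 µM unlabelled arrestin peptide for full effect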
#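 Assay system: GST-AP2 R879A bound to glutathione beads, E. coli-expressed; Medium: PBS with 0.05% Tween 20 and 0.1% BSA; Also added: fluorescein-tagged arrestin peptide at 50 nM final; Timing: 12 min plus 1 h, RT; Measured by: flow cytometry, FL1 (488/535 nm); Evaluation: percent drop in bead-associated FITC signal.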
# FAS-TE conf – FAS thioesterase (human) inhibition, confirmation; inhibition, % at 15 µM; 2,300 tested, 45% active; shares compounds with FAS TE block; recombinant FAS-TE, OMFH fluorogenic substrate, fluorescence; AID 624325;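 active = compounds inhibiting the enzyme by at least 50% at 15 µM in any one of the replicates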;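 note: 0% = enzyme with DMSO only and 100% = wells lacking enzyme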
# ADAM10 confirm – confirmation of inhibitors of human ADAM10; shares compounds with ADAM10 inh; inhibition, % at 6.95 µM; ADAM10 QFRET peptide cleavage, EDANS fluorescence; 2,100 tested, 1% active; AID 743208;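 active = inhibition above about 20% chosen separately for each screening run, limit read from the data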;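 note: 0% = DMSO wells and 100% = marimastat wells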
# ADAM17 counter – counter-screen for ADAM10 exosite inhibitors: inhibitors of human ADAM17; shares compounds with ADAM10 inh; ADAM17 QFRET peptide cleavage, EDANS fluorescence; inhibition, % at 6.95 µM; 2,100 tested, 0.5% active;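 active = mean triplicate inhibition above the solvent-only control wells' mean plus 3 SD, cut at about 12% in these data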;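 note: 0% = DMSO wells and 100% = marimastat wells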
# ADAM10 counter – counter-screen for ADAM17 exosite inhibitors: inhibitors of human ADAM10 | recombinant ADAM10, EDANS/DABCYL FRET peptide cleavage, 3 h | shares compounds with ADAM17 inh | 2,900 tested, 47% active | inhibition, % at 6.95 µM;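 active = mean inhibition over the triplicate runs exceeds the activity threshold set in the earlier primary screen, cut at about 20% in these data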;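 note: 0% = DMSO wells and 100% = marimastat wells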
# ADAM17 confirm – human ADAM17 inhibition, confirmation; shares compounds with ADAM17 inh; recombinant ADAM17, EDANS/DABCYL QFRET peptide cleavage; inhibition, % at 6.95 µM; 2,900 tested, 65% active; AID 743257;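 active = mean inhibition across replicates above the hit cutoff set in the primary screen, cut at about 8.5% in these data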;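 note: 0% = DMSO wells and 100% = marimastat wells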
# Numbers without * were called inactive; nt = no result shown. In the library only some 2.9% were active in any assay of this set; here they are far more common.
SMILES,NRP1-CendR mod,ADAM10 inh,ADAM17 inh,FAS TE block,CaV13 FRET inh,Arr AP2 block,FAS-TE conf,ADAM10 confirm,ADAM17 counter,others
O=C(c1ccc(Br)cc1)c1coc2ccc(O)cc12,-6,9,6,14,-3,16,nt,nt,nt,
CC(=O)Nc1ccc(NC(=O)CN2CCN(c3cccc(C(F)(F)F)c3)CC2)cc1,-16,nt,nt,0,nt,-8,nt,nt,nt,
O=C(Nc1ccc(F)cc1)OCc1cn(Cc2cccc(C(F)(F)F)c2)nn1,nt,13,3,nt,nt,nt,nt,nt,nt,
CCNC(=O)C1(C)CCN(Cc2ccc(C(F)(F)F)cc2)C1 (centres undefined),10,-1,-1,-7,-10,nt,nt,nt,nt,
O=C1CC(N(CCc2ccccc2)C(=S)Nc2cc(Cl)ccc2Cl)C(=O)N1c1c(Cl)cccc1Cl (centres undefined),-6,21*,12*,56*,nt,-1,9,15,4,ADAM10 counter=24*;ADAM17 confirm=13*
CCOc1cc(NC(=S)NCCCN2CCOCC2)c(OCC)cc1NC(=O)c1ccccc1,-12,-7,-1,-5,-3,4,nt,nt,nt,
COc1ccc([C@@H]2[C@@H]3C(=O)N(C(C)(C)C)C(=O)[C@@H]3[C@]3(CC(C)C)C(=O)N(c4cccc(Br)c4)C(=O)N23)cc1,4,27*,10*,58*,-4,-1,40,7,1,ADAM10 counter=23*;ADAM17 confirm=16*
CN(C(=O)Nc1ccc(Cl)cc1Cl)[C@H]1c2cc(Br)ccc2OC[C@H]1CO,-8,27*,15*,50*,-8,4,50*,4,1,ADAM10 counter=28*;ADAM17 confirm=12*
COc1ccc(C=NNC(=O)Cc2cc(=O)[nH][nH]2)c(OC)c1,nt,-3,-4,nt,nt,nt,nt,nt,nt,
CNC(=O)c1[nH]cnc1C(=O)N[C@@H](CCCCNC(=O)OC(C)(C)C)C(=O)OC(C)(C)C,9,0,-3,7,-11,0,nt,nt,nt,
CCN1C(=O)[C@@H]2[C@@H](c3ccc(-c4ccc(OC)cc4)c(OC)c3)N3CCCC[C@@]3(C(=O)OC)[C@@H]2C1=O,-8,2,9.3*,51*,-11,39,-4,nt,nt,ADAM10 counter=-7;ADAM17 confirm=-1
O=C(CSc1nnc(-c2cccnc2)n1-c1ccccc1)c1ccccc1Cl,nt,-1,-1,nt,nt,nt,nt,nt,nt,
O=C(/C=C/c1cccc([N+](=O)[O-])c1)NCCSCc1ccccc1Cl,-2,19,8.9*,75*,-5,26,8,nt,nt,ADAM10 counter=27*;ADAM17 confirm=14*
CC1COCC(C)N1S(=O)(=O)c1ccc2c(c1)CCN2C(=O)C1CCC1 (centres undefined),nt,-5,-2,nt,nt,nt,nt,nt,nt,
COc1ccc([N+](=O)[O-])cc1NC(=O)CSc1ccc2ccccc2c1,-5,10,9.6*,55*,4,-8,44,nt,nt,ADAM10 counter=21*;ADAM17 confirm=8
Cc1cc(C)c(Cn2cnc(-c3ccc([N+](=O)[O-])cc3)c2)c(C)c1,-7,29*,-16,54*,-8,-5,53*,4,1,
COc1ccc(C2CC(c3ccccc3)=NN2S(=O)(=O)c2ccc(C)cc2)c(OC)c1 (centres undefined),-94,23*,7,58*,-4,3,12,7,2,
